Laboratory results from ChEMBL document CHEMBL1275408, “A chemical genomic screen in Saccharomyces cerevisiae reveals a role for diphthamidation of translation elongation factor 2 in inhibition of protein synthesis by sordarin” (2008).
Activity calls are given as the source filed them. The rule behind the calls is not given here.

Columns and labels:
Saccharomyces cerevisiae [1] = experiment: Antifungal activity against Saccharomyces cerevisiae BY4741 harboring DHH1 YDL160C mutant gene by spectrophotometry; format: functional
In short: (§1)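 Screen of BY4741 KanMX4 deletion strains pre-grown 3 days at 28°C in YPD with G418 (150 mg/liter), then pinned into liquid SC containing GM193663. The sensitivity screen used 2 ng/ml; the resistance screen used 62.5 ng/ml, with validation at 62.5, 125 and 500 ng/ml. OD595 was read every 24 h over 5 days at 28°C. Growth was scored relative to wild type and to drug-free controls. Retests were at least in duplicate.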

Saccharomyces cerevisiae [2] = experiment: Antifungal activity against Saccharomyces cerevisiae BY4741 harboring QRI5 YLR204W mutant gene by spectrophotometry; format: functional
In short: (§2)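 Haploid MATa BY4741 KanMX4 deletion strains pinned from frozen stocks into YPD + G418 (150 mg/liter), grown 3 days at 28°C to confluence, then pin-replicated into SC liquid with no drug or sordarin derivative GM193663 (2 ng/ml sensitivity; 62.5 ng/ml resistance). 28°C, OD595 read every 24 h for 5 days; growth scored relative to wild type on same plate and to untreated mutant.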

Saccharomyces cerevisiae [3] = experiment: Antifungal activity against Saccharomyces cerevisiae BY4741 harboring YBR099C mutation by spectrophotometry; format: functional; in short: as §2
Saccharomyces cerevisiae [4] = experiment: Antifungal activity against Saccharomyces cerevisiae BY4741 harboring RAD28 YDR030C mutant gene by spectrophotometry; format: functional; in short: as §2
Saccharomyces cerevisiae [5] = experiment: Antifungal activity against Saccharomyces cerevisiae BY4741 harboring DJP1 YIR004W mutant gene by spectrophotometry; format: functional; in short: as §1
Saccharomyces cerevisiae [6] = experiment: Antifungal activity against Saccharomyces cerevisiae BY4741 harboring THI20 YOL055C mutant gene by spectrophotometry; format: functional; in short: as §2
Saccharomyces cerevisiae [7] = experiment: Antifungal activity against Saccharomyces cerevisiae BY4741 harboring MRPL36 YBR122C mutant gene by spectrophotometry; format: functional; in short: as §2
Saccharomyces cerevisiae [8] = experiment: Antifungal activity against Saccharomyces cerevisiae BY4741 harboring MRP21 YBL090W mutant gene by spectrophotometry; format: functional; in short: as §1
Saccharomyces cerevisiae [9] = experiment: Antifungal activity against Saccharomyces cerevisiae BY4741 harboring RSM19 YNR037C mutant gene by spectrophotometry; format: functional; in short: as §2
Saccharomyces cerevisiae [10] = experiment: Antifungal activity against Saccharomyces cerevisiae BY4741 harboring JJJ3/DPH4 YJR097W mutant gene by spectrophotometry; format: functional; in short: as §1
Saccharomyces cerevisiae [11] = experiment: Antifungal activity against Saccharomyces cerevisiae BY4741 harboring DPH2 YKL191W mutant gene by spectrophotometry; format: functional; in short: as §1
Saccharomyces cerevisiae [12] = experiment: Antifungal activity against Saccharomyces cerevisiae BY4741 harboring deletion mutation in dph4 gene at 100 ng/ml by plate assay; format: functional, organism-based
In short: (§3)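 Spot test on solid SC glucose plates with or without 100 ng/ml sordarin. Drops of 10^5 cells plus 10-fold serial dilutions of each dph deletion strain were spotted alongside the parental strain. Plates were incubated at 28°C for 6 days and imaged every 24 h.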

Saccharomyces cerevisiae [13] = experiment: Antifungal activity against Saccharomyces cerevisiae BY4741 harboring deletion mutation in dph3 gene at 100 ng/ml by plate assay; format: functional, organism-based; in short: as §3
Saccharomyces cerevisiae [14] = experiment: Antifungal activity against Saccharomyces cerevisiae BY4741 harboring YDL062W mutation in unknown gene by spectrophotometry; format: functional; in short: as §2
Saccharomyces cerevisiae [15] = experiment: Antifungal activity against Saccharomyces cerevisiae BY4741 harboring YDR042C mutation in unknown gene by spectrophotometry; format: functional
In short: (§4)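 Deletion strains from the nonessential haploid MATa BY4741 collection (KanMX4 replacement) were grown in YPD with G418 at 28°C for 3 days, then pinned into liquid SC with or without sordarin derivative GM193663 (2 ng/ml for sensitivity, 62.5 ng/ml for resistance). Cultures were kept at 28°C and read at OD595 every 24 h for 5 days. Growth was scored against wild type on the same plate and against the drug-free control. Hits were retested at least in duplicate.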

Saccharomyces cerevisiae [16] = experiment: Antifungal activity against Saccharomyces cerevisiae BY4741 harboring MRH1 YDR033W mutant gene by spectrophotometry; format: functional; in short: as §1
Saccharomyces cerevisiae [17] = experiment: Antifungal activity against Saccharomyces cerevisiae BY4741 harboring YLR143W mutation in unknown gene by spectrophotometry; format: functional; in short: as §4
Saccharomyces cerevisiae [18] = experiment: Antifungal activity against Saccharomyces cerevisiae BY4741 harboring YHR151C mutation in unknown gene by spectrophotometry; format: functional; in short: as §4
Saccharomyces cerevisiae [19] = experiment: Antifungal activity against Saccharomyces cerevisiae BY4741 harboring YGR228W mutation in unknown gene by spectrophotometry; format: functional; in short: as §4
Saccharomyces cerevisiae [20] = experiment: Antifungal activity against Saccharomyces cerevisiae BY4741 harboring SCS22 YBL091C-A mutant gene by spectrophotometry; format: functional; in short: as §2
Saccharomyces cerevisiae [21] = experiment: Antifungal activity against Saccharomyces cerevisiae BY4741 harboring MOH1 YBL049W mutant gene by spectrophotometry; format: functional; in short: as §1
Saccharomyces cerevisiae [22] = experiment: Antifungal activity against Saccharomyces cerevisiae BY4741 harboring COX11 YPL132W mutant gene by spectrophotometry; format: functional; in short: as §1
Saccharomyces cerevisiae [23] = experiment: Antifungal activity against Saccharomyces cerevisiae BY4741 harboring DAL7 YIR031C mutant gene by spectrophotometry; format: functional; in short: as §1

Q: With `CO[C@H]1[C@@H](O)[C@H](O)[C@H](OC[C@@]23C[C@@H]4[C@H](C)CC[C@H]4[C@@]4(C=O)CC2C=C(C(C)C)[C@@]34C(=O)O)O[C@@H]1C` [SORDARIN] as the compound, how does the MIC (Saccharomyces cerevisiae [1]) read?
A: > 0.125 mg/L

Q: And the MIC (Saccharomyces cerevisiae [2])?
A: > 0.125 mg/L

Q: What about the MIC (Saccharomyces cerevisiae [3]) of the same compound?
A: > 0.5 mg/L

Q: And the MIC (Saccharomyces cerevisiae [4])?
A: > 0.5 mg/L

Q: And the MIC (Saccharomyces cerevisiae [5])?
A: > 0.5 mg/L

Q: What about the MIC (Saccharomyces cerevisiae [6]) of the same compound?
A: > 0.5 mg/L

Q: What about the MIC (Saccharomyces cerevisiae [7]) of the same compound?
A: > 0.5 mg/L

Q: What about the MIC (Saccharomyces cerevisiae [8]) of the same compound?
A: > 0.5 mg/L

Q: And the MIC (Saccharomyces cerevisiae [9])?
A: > 0.5 mg/L

Q: What about the MIC (Saccharomyces cerevisiae [10]) of the same compound?
A: > 0.125 mg/L

Q: What about the MIC (Saccharomyces cerevisiae [11]) of the same compound?
A: > 0.5 mg/L

Q: And the MIC (Saccharomyces cerevisiae [12])?
A: inactive

Q: What about the MIC (Saccharomyces cerevisiae [13]) of the same compound?
A: inactive

Q: What about the MIC (Saccharomyces cerevisiae [14]) of the same compound?
A: > 0.125 mg/L

Q: What about the MIC (Saccharomyces cerevisiae [15]) of the same compound?
A: > 0.125 mg/L

Q: And the MIC (Saccharomyces cerevisiae [16])?
A: > 0.125 mg/L

Q: What about the MIC (Saccharomyces cerevisiae [17]) of the same compound?
A: > 0.5 mg/L

Q: And the MIC (Saccharomyces cerevisiae [18])?
A: > 0.5 mg/L

Q: And the MIC (Saccharomyces cerevisiae [19])?
A: > 0.5 mg/L

Q: What about the MIC (Saccharomyces cerevisiae [20]) of the same compound?
A: > 0.5 mg/L

Q: What about the MIC (Saccharomyces cerevisiae [21]) of the same compound?
A: > 0.5 mg/L

Q: What about the MIC (Saccharomyces cerevisiae [22]) of the same compound?
A: > 0.125 mg/L

Q: What about the MIC (Saccharomyces cerevisiae [23]) of the same compound?
A: > 0.125 mg/L
